In ChEMBL document CHEMBL1139616, “Nitrone derivatives of trolox as neuroprotective agents” (Bioorg Med Chem Lett, 2005):

Assays:
Assay type in all cases: functional; call rule not given here
[1] = species: Rattus norvegicus; experiment: In vitro inhibitory concentration against peroxynitrite (ONOO-): using pyrogallol red bleaching assay; (na: not active)
Summary of the method: (§1)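 Peroxynitrite scavenging measured as pyrogallol red bleaching at 542 nm. ONOO- prepared essentially by the Hughes and Nicklin method.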

[2] = species: Rattus norvegicus; experiment: In vitro inhibitory concentration against hydroxyl radical (-OH)
[3] = species: Rattus norvegicus; experiment: In vitro inhibitory concentration against lipid peroxidation (LPO)
Summary of the method: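 Brain mitochondria from male LATI Wistar rats (0.3 mg protein) in 25 mM Tris–HCl pH 7.4 with 0.2 mM ascorbic acid, with or without compound. Peroxidation started with 0.2 mM FeSO4, 60 min at 37 °C. Stopped with 20% TCA, centrifuged, supernatant boiled 20 min with 0.5% thiobarbituric acid. TBA-reactive products read at 535 nm.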

[4] = species: Rattus norvegicus; experiment: In vitro inhibitory concentration against Total peroxyl radical-trapping antioxidant parameter(TRAP)
Summary of the method: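 Total peroxyl radical-trapping antioxidant parameter taken from spectrophotometric reading at 417 nm of the ABTS cation radical, which forms by one-electron oxidation.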

[5] = species: Rattus norvegicus; experiment: In vitro inhibitory concentration against NO ([…]); (na: not active)
Summary of the method: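 NO generated by thermal breakdown of cupferron (0.2% in ethanol) at 40 °C. Samples at 0.3–100 mM in ethanol mixed with Griess–Ilosvay reagent (0.2% N-(1-naphthyl)ethylenediamine in 0.4 M HCl plus 2% sulfanilamide in 4 M HCl). Free NO estimated indirectly from its nitrite/nitrate products, absorbance read at 540 nm.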

[6] = species: Rattus norvegicus; experiment: In vitro inhibitory concentration against hydroxyl radical (-OH); (na: not active)
[7] = species: Rattus norvegicus; experiment: In vitro inhibitory concentration against peroxynitrite (ONOO-): using pyrogallol red bleaching assay; summary of the method: as §1

SMILES | IC50 [1] | IC50 [2] | IC50 [3] | IC50 [4] | IC50 [5] | IC50 [6] | IC50 [7]
CC(C)(C)/[N+]([O-])=C/c1ccccc1 | Not Active | 43000 µM | 16 µM | 3060 µM | – | – | –
CC(C)(C)/[N+]([O-])=C/c1ccc(S(=O)(=O)[O-])cc1S(=O)(=O)[O-].[Na+].[Na+] | Not Active | 1500 µM | 5490 µM | 437 µM | Not Active | – | –
COc1c(C)c(C)c2c(c1C)CCC(C)(/C=[N+](\[O-])C(C)(C)C)O2 (configuration not stated) | – | – | 23 µM | 2940 µM | – | Not Active | 3700 µM
COc1c(C)c(C)c2c(c1C)CCC(C)(/C=[N+](\[O-])C1CC1)O2 (configuration not stated) | – | – | 20 µM | 296 µM | – | Not Active | 1200 µM
Cc1c(C)c2c(c(C)c1O)CCC(C)(C(=O)O)O2 (configuration not stated) [TROLOX] | – | 60 µM | 25 µM | 10 µM | – | – | 550 µM

The next molecules have a lower IC50 [3] than those just listed; values first:

IC50 [1] | IC50 [2] | IC50 [3] | IC50 [4] | IC50 [5] | IC50 [6] | IC50 [7] | SMILES
– | 150 µM | 0.68 µM | 6 µM | – | – | 1100 µM | Cc1c(C)c2c(c(C)c1O)CCC(C)(/C=[N+](\[O-])C1CC1)O2 (configuration not stated)
Not Active | – | 10 µM | 895 µM | – | Not Active | – | CC(=O)Oc1c(C)c(C)c2c(c1C)CCC(C)(/C=[N+](\[O-])C(C)(C)C)O2 (configuration not stated)
– | 170 µM | 2 µM | 5.5 µM | – | – | 3200 µM | Cc1c(C)c2c(c(C)c1O)CCC(C)(/C=[N+](\[O-])C(C)(C)C)O2 (configuration not stated)
– | – | 3.7 µM | 117 µM | – | Not Active | 590 µM | CC(=O)Oc1c(C)c(C)c2c(c1C)CCC(C)(/C=[N+](\[O-])C1CC1)O2 (configuration not stated)
